The pIC50 is −log10 of the IC50, conventionally taken in molar units. For orientation: inhibition means how much of the control response was suppressed. The low end stands for little suppression, the high end for strong suppression.

From ChEMBL document CHEMBL3763156, “Imidazole-based pinanamine derivatives: Discovery of dual inhibitors of the wild-type and drug-resistant mutant of the influenza A virus” (Eur J Med Chem, 2016) come the findings set out here.

For assay [1], the system named is Influenza A virus. Put plainly: Antiviral activity against amantadine-resistant Influenza A virus A/WSN/33(H1N1) expressing M2 S31N mutant ion channel infected in MDCK cells assessed as protection against virus induced cytopathic effect after 48 hrs by microscopic analysis. Type of assay: functional, organism-based, A/WSN/1933(H1N1). Conditions: for pIC50: read-out: IC50; call rule not given here. The essentials: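 MDCK cells were grown 24 h to a confluent monolayer and rinsed twice. They were infected with 100 TCID50 virus for 2 h at 37 °C in 5% CO2, and the inoculum was removed. Serial two-fold compound dilutions in DMEM with 1.5 µg/mL trypsin were added for 48 h at 34 °C in 5% CO2. CPE percentage was scored microscopically. IC50 came from non-linear regression, as the mean of 2–3 determinations.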
For orientation: Damage to the host cells serves as the signal in cytopathic effect assays.

Assay [2] has as its system Influenza A virus. Put plainly: Antiviral activity against amantadine-resistant Influenza A virus A/WSN/33(H1N1) expressing M2 S31N mutant ion channel infected in MDCK cells assessed as cell viability after 48 hrs by MTT assay. Type of assay: functional, organism-based, A/WSN/1933(H1N1). The essentials:
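Infected MDCK cells were given compound for 48 h, and the CPE-based result was confirmed by MTT viability. MTT was added from a 5 mg/mL stock for 4 h at 37 °C, stopped with DMSO, and read as absorbance at 490 nm. The 50% effective concentration was calculated by the Reed–Muench method, as the mean of 2–3 determinations.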

Assay [3] has as its system Matrix protein 2 (Influenza A virus (A/Udorn/307/1972(H3N2))), P0DOF8 [S31N]. The assay can be described thus: Inhibition of Influenza A virus M2 S31N mutant ion channel expressed in Xenopus oocytes at 100 uM after 2 mins by two-electrode voltage clamp assay. Type of assay: cell-based. The essentials:
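A/M2 channel (S31N for line 7, wild type for line 9) was expressed in Xenopus oocytes and recorded by two-electrode voltage clamp. Compound was applied at 100 µM, and the percentage inhibition of channel current was taken after 2 min. Values are mean ± SD.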

The test system is the same in assay [4]. Put plainly: Inhibition of Influenza A virus M2 S31N mutant ion channel expressed in 293Trex cells at 100 uM after 2 mins by patch clamp assay. Type of assay: cell-based. (In general: In patch-clamp work, channel activity is measured electrically.)

pIC50: −log10 of the molar value.

`C[C@@H]1[C@H]2C[C@@H](C[C@H]1NCc1cnc(-c3cccs3)[nH]1)C2(C)C`: the IC50 result in assay [1] is “Not Active”.

As to `C[C@@H]1[C@H]2C[C@@H](C[C@H]1NCc1cnc(-c3ccccc3)[nH]1)C2(C)C`, the figures for the pIC50 in assay [1] and in assay [2] were 5.05 and 4.96, respectively. Turning to `CCCc1nc[nH]c1CN[C@@H]1C[C@@H]2C[C@H]([C@H]1C)C2(C)C`, the negative-log IC50 (pIC50) in assay [1] is 5.47; in assay [2], 5.14. In assay [3], this compound had an inhibition of 3.47%. On to `C[C@@H]1[C@H]2C[C@@H](C[C@H]1NCc1[nH]cnc1C(C)(C)C)C2(C)C`, for which, in assay [1], the IC50 result is reported as “Not Active”. With `C[C@@H]1[C@H]2C[C@@H](C[C@H]1NCc1cnc(C3CCCC3)[nH]1)C2(C)C`, in assay [1], the IC50 result is on record as “Not Active”. Take `Cc1nc(C(C)C)[nH]c1CN[C@@H]1C[C@@H]2C[C@H]([C@H]1C)C2(C)C`: the IC50 result in assay [1] is “Not Active”. The same measure, in the same setting: for `Cc1ncc(CN[C@@H]2C[C@@H]3C[C@H]([C@H]2C)C3(C)C)[nH]1` the value was “Not Active”.

Consider `CCc1nc(C)c(CN[C@@H]2C[C@@H]3C[C@H]([C@H]2C)C3(C)C)[nH]1`, for which, in assay [1], the IC50 result was “Not Active”. The same compound returned an inhibition in assay [3] of 1.73%.

Take `CCCc1nc(-c2ccccc2)[nH]c1CN[C@@H]1C[C@@H]2C[C@H]([C@H]1C)C2(C)C`: the results for the pIC50 in assay [1] and in assay [2] were 4.91 and 4.79, respectively. Consider `CCCc1nc(C(C)C)[nH]c1CN[C@@H]1C[C@@H]2C[C@H]([C@H]1C)C2(C)C`, for which the negative logarithm of the IC50 (pIC50) in assay [1] is 5.06; in assay [2], 4.95. Consider `Cc1nc[nH]c1CN[C@@H]1C[C@@H]2C[C@H]([C@H]1C)C2(C)C`, for which the pIC50 in assay [1] is 4.02. Moreover, the inhibition in assay [4] was 27%. For `CCc1ncc(CN[C@@H]2C[C@@H]3C[C@H]([C@H]2C)C3(C)C)[nH]1`, the pIC50 in assay [1] is 5.02. Consider `C[C@@H]1[C@H]2C[C@@H](C[C@H]1NCc1cncn1C)C2(C)C`, for which, in assay [1], the IC50 result is given as “Not Active”. For the compound `CCCc1nc(C2CC2)[nH]c1CN[C@@H]1C[C@@H]2C[C@H]([C@H]1C)C2(C)C`, the pIC50 in assay [1] is 5.14; in assay [2], 5.01. On the same counts, the results for `Cc1nc(C2CC2)[nH]c1CN[C@@H]1C[C@@H]2C[C@H]([C@H]1C)C2(C)C` are 5.03 and 4.67. With `C[C@@H]1[C@H]2C[C@@H](C[C@H]1NCc1[nH]cnc1-c1ccccc1)C2(C)C`, the IC50 entry in assay [1] is “Not Active”. As to `NC12CC3CC(CC(C3)C1)C2` [AMANTADINE], in assay [1], the negative-log IC50 (pIC50) was 3.47. This compound gave an inhibition in assay [3] of 24.3%. As to `CC(C)Cc1ncc(CN[C@@H]2C[C@@H]3C[C@H]([C@H]2C)C3(C)C)[nH]1`, the negative-log IC50 (pIC50) in assay [1] is 5.05; in assay [2], 4.73. Consider `C[C@@H]1[C@H]2C[C@@H](C[C@H]1NCc1cnc(C(C)(C)C)[nH]1)C2(C)C`, for which the pIC50 was 5.01 in assay [1] and 4.94 in assay [2]. Regarding `CC(C)c1ncc(CN[C@@H]2C[C@@H]3C[C@H]([C@H]2C)C3(C)C)[nH]1`, in assay [1], the IC50 entry is listed as “Not Active”.

Consider `CCCCc1ncc(CN[C@@H]2C[C@@H]3C[C@H]([C@H]2C)C3(C)C)[nH]1`, for which the IC50 result in assay [1] is “Not Active”. Same read-out and setting: as for `C[C@@H]1[C@H]2C[C@@H](C[C@H]1NCc1cnc(C3CCCCC3)[nH]1)C2(C)C`, the entry is “Not Active”; as for `CCc1nc[nH]c1CN[C@@H]1C[C@@H]2C[C@H]([C@H]1C)C2(C)C`, “Not Active”. As to `C[C@@H]1[C@H]2C[C@@H](C[C@H]1NCc1cnc(C3CC3)[nH]1)C2(C)C`, the pIC50 in assay [1] was 4.53.

`C[C@@H]1[C@H]2C[C@@H](C[C@H]1NCc1[nH]cnc1C1CC1)C2(C)C`: in assay [1], the IC50 result is reported as “Not Active”.
